Assay results from ChEMBL document CHEMBL1148384, “Design and synthesis of peptidomimetic protein farnesyltransferase inhibitors as anti-Trypanosoma brucei agents” (J Med Chem, 2004).

Experiments:
[1] = system: Trypanosoma brucei brucei; assay: Effective dose required to inhibit the growth of Trypanosoma brucei; format: functional; settings: read-out: ED50 (the source's name)
Procedure, shortened: (§1)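 Bloodstream-form strain 427 was grown in HMI-9 with 10% FBS at 37 °C, 5% CO2. Cells were seeded at 1 × 10^4 trypomastigotes/well in triplicate, with serial dilutions from 20 mM DMSO stocks. Growth was read with Alamar Blue at 48 h, pentamidine served as positive control, and ED50 was fitted from the curves.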

[2] = system: Trypanosoma brucei rhodesiense; assay: Dose required to inhibit growth of Trypanosoma brucei rhodesiense; 14->60 uM; format: functional; settings: read-out: ED50 (the source's name)
Procedure, shortened: (§2)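 Bloodstream-form trypomastigotes of strain STIB 900 were grown in HMI-18 with nonessential amino acids, glucose and 15% heat-inactivated FCS at 37 °C, 5% CO2. Compounds were given as serial dilutions, in triplicate, from 1 × 10^4 cells/well. Cultures ran 72 h before Alamar Blue read-out, and ED50 was fitted.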

[3] = system: Protein farnesyltransferase (Trypanosoma brucei); assay: Inhibition of Trypanosoma brucei protein farnesyltransferase at 50 nM (82-87%)
[4] = system: NIH3T3; assay: Effective dose against murine 3T3 fibroblasts cells; format: functional; settings: Mus musculus, read-out: ED50 (the source's name)
Procedure, shortened: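 Murine 3T3 fibroblasts were grown in RPMI 1640 with 10% FBS and held 72 h with compound at 37 °C, 5% CO2.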

[5] = system: Trypanosoma brucei rhodesiense; assay: Effective dose required to inhibit the growth of Trypanosoma brucei rhodesiense; format: functional; settings: read-out: ED50 (the source's name); procedure, shortened: as §2
[6] = system: protein farnesyltransferase (Trypanosoma brucei); assay: Inhibition of Trypanosoma brucei protein farnesyltransferase at 50 nM concentration (65-74%)
[7] = system: protein farnesyltransferase (Trypanosoma brucei); assay: Inhibition of against Trypanosoma brucei protein farnesyltransferase at 50 nM concentration
[8] = system: Trypanosoma brucei brucei; assay: Dose required to inhibit growth of Trypanosoma brucei; 1-10 uM; format: functional; settings: read-out: ED50 (the source's name); procedure, shortened: as §1
[9] = system: protein farnesyltransferase (Trypanosoma brucei); assay: Inhibition of Trypanosoma brucei protein farnesyltransferase at 50 nM (0-14%)
[10] = system: Trypanosoma brucei rhodesiense; assay: Dose required to inhibit growth of Trypanosoma brucei rhodesiense; 0.14-0.8 uM; format: functional; settings: read-out: ED50 (the source's name); procedure, shortened: as §2
[11] = system: Trypanosoma brucei brucei; assay: Dose required to inhibit growth of Trypanosoma brucei; 0.5-5 uM; format: functional; settings: read-out: ED50; procedure, shortened: as §1
[12] = system: Trypanosoma brucei rhodesiense; assay: Dose required to inhibit growth of Trypanosoma brucei rhodesiense; 0.38-0.92 uM; format: functional; settings: read-out: ED50; procedure, shortened: as §2
[13] = system: Trypanosoma brucei brucei; assay: Dose required to inhibit growth of Trypanosoma brucei; 1-5 uM; format: functional; settings: read-out: ED50; procedure, shortened: as §1
[14] = system: protein farnesyltransferase (Trypanosoma brucei); assay: Inhibition of Trypanosoma brucei protein farnesyltransferase at 50 nM (0-17%)
[15] = system: NIH3T3; assay: Dose required against murine 3T3 fibroblasts cells; 1-10 uM; format: functional; settings: Mus musculus, read-out: ED50 (the source's name)
[16] = system: protein farnesyltransferase (Trypanosoma brucei); assay: Inhibition of Trypanosoma brucei protein farnesyltransferase at 50 nM (29-41%)
[17] = target: protein farnesyltransferase (Trypanosoma brucei); assay: Inhibition of Trypanosoma brucei protein farnesyltransferase

SMILES	EC50 [1] [µM]	EC50 [5] [µM]	inhibition [7] [%]	EC50 [4] [µM]	also measured
COC(=O)[C@H](CCSC)NC(=O)c1ccc(CNCc2c[nH]cn2)cc1-c1ccccc1C	0.025	0.0026	41	25	–
COC(=O)[C@H](CCSC)NC(=O)c1ccc(NCc2cncn2Cc2ccc(C#N)cc2)cc1-c1ccccc1	–	–	–	> 10	inhibition [9]: ≤ 14%; EC50 [10]: ≤ 0.8 µM; EC50 [11]: ≤ 5 µM
CC(C)NC(=O)c1ccc(NCc2cncn2Cc2ccc(C#N)cc2)cc1-c1ccccc1	> 10	5.3	8.4	> 10	–
COC(=O)[C@H](CCSC)NC(=O)c1ccc(NCc2cncn2Cc2cccc(C)c2)cc1-c1ccccc1	–	–	–	> 10	EC50 [12]: ≤ 0.92 µM; EC50 [13]: ≤ 5 µM; inhibition [14]: ≤ 17%
COC(=O)[C@H](CCSC)NC(=O)c1ccc(CNCc2cncn2Cc2ccc(C#N)cc2)cc1-c1ccccc1C	0.5	0.1	7	> 10	–
COC(=O)[C@H](CCSC)NC(=O)c1ccc(NCc2cncn2Cc2cccc(C#N)c2)cc1-c1ccccc1	–	–	–	> 10	EC50 [12]: ≤ 0.92 µM; EC50 [13]: ≤ 5 µM; inhibition [14]: ≤ 17%
CCCCCn1cncc1CNc1ccc(C(=O)N[C@@H](CCSC)C(=O)O)c(-c2ccccc2)c1	–	–	80.6	–	–
N#Cc1ccc(Cn2cncc2CNc2ccc(C(=O)Nc3cccc([N+](=O)[O-])c3)c(-c3ccccc3)c2)cc1	> 10	3	9.1	> 10	–
CSCC[C@H](NC(=O)c1ccc(NC[C@@H](N)CS)cc1-c1ccccc1)C(=O)O	> 25	9.2	–	> 25	–
CSCC[C@H](NC(=O)c1ccc(NCc2cn(Cc3ccc(-c4ccccc4)cc3)cn2)cc1-c1ccccc1)C(=O)O	–	–	4.5	–	–
CCOC(=O)[C@H](CCSC)NC(=O)c1ccc(CNCc2c[nH]cn2)cc1-c1ccccc1C	0.01	0.005	10.4	10	–
CCCCC(CC)OC(=O)[C@H](CCSC)NC(=O)c1ccc(CNCc2c[nH]cn2)cc1-c1ccccc1C (some centres undefined)	0.02	0.02	15.2	–	EC50 [15]: > 10 µM
CSCNC(=O)c1ccc(NCc2cncn2Cc2ccc(C#N)cc2)cc1-c1ccccc1	> 10	3	17.1	> 10	–
COC(=O)[C@H](CCSC)NC(=O)c1ccc(NCc2cncn2Cc2cccc([N+](=O)[O-])c2)cc1-c1ccccc1	–	–	–	> 10	EC50 [12]: ≤ 0.92 µM; EC50 [13]: ≤ 5 µM; inhibition [14]: ≤ 17%
CSCC[C@H](NC(=O)c1ccc(CNCc2c[nH]cn2)cc1-c1ccccc1C)C(=O)OC1CCCCC1	0.03	0.018	4.5	–	EC50 [15]: > 10 µM
COC(=O)[C@H](CCSC)NC(=O)c1ccc(CN(Cc2c[nH]cn2)Cc2c[nH]cn2)cc1-c1ccccc1C	0.1	0.0015	66.2	> 10	–
COC(=O)[C@H](CCSC)NC(=O)c1ccc(NCc2cncn2Cc2ccccc2C#N)cc1-c1ccccc1	–	–	0	> 10	EC50 [8]: ≤ 10 µM
COC(=O)[C@H](CCSC)NC(=O)c1ccc(NCc2cncn2Cc2ccc([N+](=O)[O-])cc2)cc1-c1ccccc1	–	–	–	> 10	inhibition [9]: ≤ 14%; EC50 [10]: ≤ 0.8 µM; EC50 [11]: ≤ 5 µM

SMILES	EC50 [1] [µM]	EC50 [5] [µM]	inhibition [7] [%]	EC50 [4] [µM]	also measured
COC(=O)[C@H](CCSC)NC(=O)c1ccc(NCc2cncn2Cc2ccc(C)cc2)cc1-c1ccccc1	–	–	–	> 10	inhibition [9]: ≤ 14%; EC50 [10]: ≤ 0.8 µM; EC50 [11]: ≤ 5 µM
CSCC[C@H](NC(=O)c1ccc(CNCc2c[nH]cn2)cc1-c1ccccc1C)C(=O)OCc1ccccc1	0.02	–	41.7	–	EC50 [15]: > 10 µM
N#Cc1ccc(Cn2cncc2CNc2ccc(C(=O)NCc3ccccc3)c(-c3ccccc3)c2)cc1	10	8.2	1.2	> 10	–
N#CCNC(=O)c1ccc(NCc2cncn2Cc2ccc(C#N)cc2)cc1-c1ccccc1	> 10	45	0	> 10	–
CSCC[C@H](NC(=O)c1ccc(NCc2cncn2CC2CCCCC2)cc1-c1ccccc1)C(=O)O	–	–	69.8	–	–
N#Cc1ccc(Cn2cncc2CNc2ccc(C(=O)NCC3CCCCC3)c(-c3ccccc3)c2)cc1	–	3.2	18.6	> 10	EC50 [8]: > 10 µM
CSCC[C@H](NC(=O)c1ccc(NCc2cn(CC3CCCCC3)cn2)cc1-c1ccccc1)C(=O)O	–	–	12	–	–
N#Cc1ccc(Cn2cncc2CNc2ccc(C(=O)Nc3cccc(C#N)c3)c(-c3ccccc3)c2)cc1	> 10	–	2.2	> 10	–
COC(=O)[C@H](CCSC)NC(=O)c1ccc(NCc2cncn2Cc2ccc(Cl)cc2)cc1-c1ccccc1	–	–	–	> 10	inhibition [9]: ≤ 14%; EC50 [10]: ≤ 0.8 µM; EC50 [11]: ≤ 5 µM
CCCCCn1cnc(CNc2ccc(C(=O)N[C@@H](CCSC)C(=O)O)c(-c3ccccc3)c2)c1	–	–	11.5	–	–
CSCC[C@H](NC(=O)c1ccc(CN(Cc2c[nH]cn2)Cc2c[nH]cn2)cc1-c1ccccc1C)C(=O)O	–	0.9	–	> 10	EC50 [8]: > 10 µM
COC(=O)[C@H](CCSC)NC(=O)c1ccc(NCc2cncn2Cc2ccc(-c3ccccc3)cc2)cc1-c1ccccc1	–	–	–	> 10	inhibition [9]: 14%; EC50 [10]: > 0.14 µM; EC50 [11]: ≤ 5 µM
CSCC[C@H](NC(=O)c1ccc(CNCc2c[nH]cn2)cc1-c1ccccc1C)C(=O)OC(C)C	0.005	0.003	6.2	10	–
C=COC(=O)[C@H](CCSC)NC(=O)c1ccc(CNCc2c[nH]cn2)cc1-c1ccccc1C	0.01	0.009	4.9	–	EC50 [15]: > 10 µM
COC(=O)[C@H](CCSC)NC(=O)c1ccc(NC[C@@H](N)CS)cc1-c1ccccc1	0.7	–	–	> 25	IC50 [17]: 0.04 µM
CSCC[C@H](NC(=O)c1ccc(CNCc2[nH]cnc2C)cc1-c1ccccc1C)C(=O)O	> 10	–	68.5	> 10	–
COC(=O)[C@H](CCSC)NC(=O)c1ccc(NCc2cncn2Cc2cccc(Cl)c2)cc1-c1ccccc1	–	–	–	> 10	EC50 [12]: ≤ 0.92 µM; EC50 [13]: ≤ 5 µM; inhibition [14]: ≤ 17%

Second part, led by results:

EC50 [1] [µM]	EC50 [5] [µM]	inhibition [7] [%]	SMILES	EC50 [4] [µM]	also measured
> 10	–	–	CSCC[C@H](NC(=O)c1ccc(NCc2cncn2Cc2ccc(Cl)cc2)cc1-c1ccccc1)C(=O)O	> 10	EC50 [2]: > 60 µM; inhibition [3]: ≤ 87%
> 10	> 60	–	CSCC[C@H](NC(=O)c1ccc(NCc2cncn2Cc2cccc(C#N)c2)cc1-c1ccccc1)C(=O)O	> 10	inhibition [6]: ≤ 74%
–	–	0	COC(=O)[C@H](CCSC)NC(=O)c1ccc(NCc2cncn2Cc2ccccc2C)cc1-c1ccccc1	> 10	EC50 [8]: ≤ 10 µM
> 10	> 60	–	CSCC[C@H](NC(=O)c1ccc(NCc2cncn2Cc2cccc(Cl)c2)cc1-c1ccccc1)C(=O)O	> 10	inhibition [6]: ≤ 74%
> 10	–	–	CSCC[C@H](NC(=O)c1ccc(NCc2cncn2Cc2ccc([N+](=O)[O-])cc2)cc1-c1ccccc1)C(=O)O	> 10	EC50 [2]: > 60 µM; inhibition [3]: 87%
–	–	0	COC(=O)[C@H](CCSC)NC(=O)c1ccc(NCc2cncn2Cc2ccccc2Cl)cc1-c1ccccc1	> 10	EC50 [8]: ≤ 10 µM
> 10	> 60	–	CSCC[C@H](NC(=O)c1ccc(NCc2cncn2Cc2ccccc2C)cc1-c1ccccc1)C(=O)O	> 10	inhibition [16]: ≤ 41%
> 10	–	–	CSCC[C@H](NC(=O)c1ccc(NCc2cncn2Cc2ccc(C)cc2)cc1-c1ccccc1)C(=O)O	> 10	EC50 [2]: > 60 µM; inhibition [3]: ≤ 87%
> 10	> 60	–	CSCC[C@H](NC(=O)c1ccc(NCc2cncn2Cc2ccccc2Cl)cc1-c1ccccc1)C(=O)O	> 10	inhibition [16]: ≤ 41%
> 10	> 60	–	CSCC[C@H](NC(=O)c1ccc(NCc2cncn2Cc2ccccc2C#N)cc1-c1ccccc1)C(=O)O	> 10	inhibition [16]: ≤ 41%
> 10	> 60	–	CSCC[C@H](NC(=O)c1ccc(NCc2cncn2Cc2ccc(C#N)cc2)cc1-c1ccccc1)C(=O)O	> 10	inhibition [3]: ≤ 87%
> 10	> 60	–	CSCC[C@H](NC(=O)c1ccc(NCc2cncn2Cc2cccc(C)c2)cc1-c1ccccc1)C(=O)O	> 10	inhibition [6]: ≤ 74%
